Bioassay records (PubChem)
m-calpain inh: calpain II (pig) inhibition; purified calpain II, fluorogenic peptide substrate, 30 min; inhibition, % at 16 µM; 220,000 compounds, 0.37% hits; AID 1236;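 active = inhibition above about 50%, limit read from the data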
Mdm2 ligase inh: Mdm2 E3 ligase (human) inhibition; cell-based MDM2 ubiquitination luciferase reporter, 2 h; 0 = plate control, 100 = twice control, blank-subtracted; Q00987; 210,000 compounds, 0.11% hits; AID 1230; signal enhancement, % at 5 µM;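 active = signal enhancement of 30% or more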;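 also: luminescence tracks abundance of the self-degrading MDM2-luciferase fusion protein; higher signal means inhibition of MDM2 E3 ligase activity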
Target sequence (Q00987 whole entry, looked up, the tested form may be a part): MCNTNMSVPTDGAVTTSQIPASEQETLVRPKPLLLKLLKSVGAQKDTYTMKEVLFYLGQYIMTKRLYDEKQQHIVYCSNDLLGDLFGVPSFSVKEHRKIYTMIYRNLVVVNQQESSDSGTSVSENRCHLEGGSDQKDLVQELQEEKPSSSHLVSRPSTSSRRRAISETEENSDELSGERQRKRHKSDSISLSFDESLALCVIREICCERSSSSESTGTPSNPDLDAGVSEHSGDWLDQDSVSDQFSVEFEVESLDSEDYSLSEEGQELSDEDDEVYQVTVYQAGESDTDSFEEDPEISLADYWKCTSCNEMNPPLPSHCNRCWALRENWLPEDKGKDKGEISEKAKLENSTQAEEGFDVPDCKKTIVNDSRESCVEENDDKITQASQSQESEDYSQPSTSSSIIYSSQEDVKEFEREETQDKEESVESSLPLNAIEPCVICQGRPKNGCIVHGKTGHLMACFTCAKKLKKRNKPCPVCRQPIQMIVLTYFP
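Material: Stable MDM2–luciferase fusion reporter cells | Amount: 2000 cells seeded into each well | Dosing: One concentration, 5 µM, with 0.2% DMSO | Incubation: 4 h cell settling then 2 h compound exposure, 37 °C | Measured by: Luciferase luminescence | Read-out basis: % enhancement relative to plate controls after blank subtraction | Benchmarks: Control and blank well means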
Wee1 degr inh: human Wee1 degradation inhibition, primary screen | 220,000 compounds, 1.2% hits | HeLa Luc-Wee1K328M stability, luciferase luminescence; 100% = proteasome inhibitor MG132 effect | P30291 | reporter increase, % at 5 µM;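 active = activation above the mean of all tested compounds plus 3 SD, set per screening run, cut at about 8.8% in these data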;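 also: cells exposed to compound for 20 h before luminescence read; 0% = DMSO alone and 100% = MG132 at 30 µM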
Hsp70 activator: switches on Hsp70 transcription; HeLa Hsp70 promoter luciferase reporter, luminescence; scaled: vehicle 0, proteasome-inhibitor control 100%; activation, % at 10 µM; 200,000 compounds, 0.04% hits;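 active = activation above the mean across all tested compounds plus 3 SD, cutoff set per campaign, cut at about 5.5% in these data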;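 also: 100% = MG132 at 30 µM as the positive control and 0% = DMSO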
Pf gametocyte: P. falciparum stage V gametocyte viability inhibition. P. falciparum stage V gametocytes, ATP luminescence, 24 h. inhibition, % at 10.9 µM. 150,000 compounds, 0.065% hits. AID 743093;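 active = inhibition above the mean plus 3 SD of compounds within the control limits, set per campaign, cut at about 38% in these data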;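 also: 0% = DMSO wells and 100% = medium only without gametocytes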
Wee1 stab conf: confirmation of human Wee1 degradation inhibitors | shares compounds with Wee1 degr inh | HeLa Luc-Wee1K328M degradation, luminescence; vehicle 0%, proteasome-blocked wells 100% | activation, % at 5 µM | 1,100 compounds, 4% hits | AID 1410; in the data active = activation above about 8.9%
The depositor's hits bear a star. Sampled rows, rich in hits. Any-hit rate of the full collection: about 1.5%.

How did COc1ccccc1NC(=O)c1ccc(CN(c2cc(Cl)ccc2C)S(=O)(=O)c2ccccc2)cc1 do in these assays?
m-calpain inh: -177; Mdm2 ligase inh: -14; Wee1 degr inh: 1; Hsp70 activator: 0

How did CCOc1ccc(-c2nc(C)c(C(C)=O)n2O)cc1 do in these assays?
m-calpain inh: -16; Mdm2 ligase inh: -16; Wee1 degr inh: 0; Hsp70 activator: 0; Pf gametocyte: 8

How did COc1cccc(-c2nnc(-c3ccco3)o2)c1 do in these assays?
m-calpain inh: -47; Mdm2 ligase inh: -41; Wee1 degr inh: 11*; Hsp70 activator: 0; Wee1 stab conf: 4

How did CC(=O)NS(=O)(=O)c1ccc(NC(=O)CSc2ccc(Cl)cc2)cc1 do in these assays?
m-calpain inh: -29; Mdm2 ligase inh: 6; Wee1 degr inh: 13*; Hsp70 activator: 0; Pf gametocyte: 23; Wee1 stab conf: 1

What do the screens show for `Cn1c(=O)c2sccc2n(Cc2ccccc2)c1=O`?
Pf gametocyte: -34

What do the screens show for `CC(C)CC1c2[nH]c3ccccc3c2CCN1C(=O)c1cnccn1` (stereo not given)?
m-calpain inh: -35; Mdm2 ligase inh: -12; Wee1 degr inh: 19*; Hsp70 activator: 0; Pf gametocyte: -20; Wee1 stab conf: 1

How did COc1cccc(-c2cc(C(=O)NC3CCCC3)no2)c1 do in these assays?
m-calpain inh: -1; Mdm2 ligase inh: -5; Wee1 degr inh: 15*; Hsp70 activator: 0; Wee1 stab conf: 3

How did O=C(NC1CCCCC1)NC1CC2CCC(C1)N2C(=O)NC1CCCCC1 (stereo not given) do in these assays?
m-calpain inh: 26; Mdm2 ligase inh: -14; Wee1 degr inh: 15*; Hsp70 activator: 0; Wee1 stab conf: -1

Results for CN(Cc1nc(-c2cnccn2)no1)CC(O)c1ccccc1 (stereo not given) ?
m-calpain inh: -4; Mdm2 ligase inh: -12; Wee1 degr inh: 12*; Hsp70 activator: 0; Wee1 stab conf: 3

Results for Cc1nnc(SCC(=O)NC2CCCCC2)n(N)c1=O ?
m-calpain inh: -21; Mdm2 ligase inh: -19; Wee1 degr inh: -3; Hsp70 activator: 0

What do the screens show for `Cc1ccc(C2NC(=O)Cc3ccccc32)cc1` (stereo not given)?
m-calpain inh: 30; Mdm2 ligase inh: 0; Wee1 degr inh: 14*; Hsp70 activator: 0; Wee1 stab conf: 1

What do the screens show for `Cc1cc2c(cc1C)C(c1ccccc1Br)CC(=O)N2` (stereo not given)?
m-calpain inh: -5; Mdm2 ligase inh: 5; Wee1 degr inh: 15*; Hsp70 activator: 0; Pf gametocyte: -5; Wee1 stab conf: 0

Results for CCCOc1ccc(C(=O)CCN2CCN(C(=O)OCC)CC2)cc1 ?
m-calpain inh: 2; Mdm2 ligase inh: -1; Wee1 degr inh: 17*; Hsp70 activator: 0; Pf gametocyte: 12; Wee1 stab conf: 0

What do the screens show for `Cc1ccc(NC(=O)C2SC(=Nc3ccccc3)C(C(=O)Nc3ccc(Cl)cc3)=C2N)cc1` (stereo not given)?
m-calpain inh: -80; Mdm2 ligase inh: 1; Wee1 degr inh: -3; Hsp70 activator: 0

What do the screens show for `COc1cc(C)c(C)cc1S(=O)(=O)N1CCN(Cc2ccccc2)CC1`?
m-calpain inh: -9; Mdm2 ligase inh: -5; Wee1 degr inh: 14*; Hsp70 activator: 0; Wee1 stab conf: 4

Results for NC(CCCCCP(=O)(c1ccccc1)c1ccccc1)C(=O)O (stereo not given) ?
m-calpain inh: -1; Mdm2 ligase inh: -6; Wee1 degr inh: 3

How did COc1ccc(C(=O)Nc2nc3ccccc3[nH]2)cc1OC do in these assays?
m-calpain inh: -10; Mdm2 ligase inh: 6; Wee1 degr inh: 1; Hsp70 activator: 0

How did C/C=C/c1cc(CN2CCN(c3ccccc3)CC2)c(O)c(OC)c1 do in these assays?
m-calpain inh: 21; Mdm2 ligase inh: -12; Wee1 degr inh: 11*; Hsp70 activator: 0; Pf gametocyte: 21; Wee1 stab conf: -5
